≈ marks a conversion by molar mass, not a printed value.

In ChEMBL document CHEMBL1131215, “Anhydrolide macrolides. 1. Synthesis and antibacterial activity of 2,3-anhydro-6-O-methyl 11,12-carbamate erythromycin A analogues” (1998) one finds MIC and ED50 data, which are given here for seven molecules.

Holding throughout (assay type): functional
Test [1] concerns Streptococcus pneumoniae. In words: In vitro antibacterial activity against 5649 strain of Streptococcus pneumoniae. To be noted: Streptococcus pneumoniae. In short, it runs like this:
(§1)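 MIC determined by standard agar dilution; values in μg/mL.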

Test [2] deals with Streptococcus pyogenes. Nature of the test: In vitro antibacterial activity against 930 strain of Streptococcus pyogenes. To be noted: Streptococcus pyogenes. In short, it runs like this: as §1
The test system of a further test is Haemophilus influenzae. Nature of the test: In vitro antibacterial activity against DILL strain of Haemophilus influenzae. In short, it runs like this:
as §1

The subject of test [3] is Staphylococcus aureus. Nature of the test: In vitro antibacterial activity against 6538P strain of Staphylococcus aureus. In short, it runs like this:
as §1

Test [4] relates to Staphylococcus aureus. Nature of the test: In vitro antibacterial activity against A5177 strain of Staphylococcus aureus. To be noted: Staphylococcus aureus. In outline:
as §1

Test [5] concerns Streptococcus pyogenes. Nature of the test: In vitro antibacterial activity against PIU 2548 strain of Streptococcus pyogenes. In outline: as §1
The subject of test [6] is Streptococcus pneumoniae. Nature of the test: In vitro antibacterial activity against ATCC 6303 strain of Streptococcus pneumoniae. The conditions noted are these: Streptococcus pneumoniae, ATCC 6303. In short, it runs like this:
as §1

The subject of test [7] is Streptococcus pneumoniae. In words: In vitro antibacterial activity against 5979 strain of Streptococcus pneumoniae. In short, it runs like this: as §1
The nature of test [8]: In vitro antibacterial activity against A-5278 strain of Staphylococcus aureus. The conditions noted are these: Staphylococcus aureus. In short, it runs like this:
as §1

Test [9] deals with Mus musculus. Nature of the test: Effective dose when administered orally in mice infected with Staphylococcus aureus NCTC-10649M. The conditions noted are these: po. In short, it runs like this:
(§2)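 Mice infected intraperitoneally with 1000 × LD₅₀ (S. aureus) or […] × LD₅₀ (S. pneumoniae). Compound given orally (po) or subcutaneously (sc) at 1 and 5 h post-infection. ED₅₀ expressed in mg/kg/day with 95% confidence interval.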

For test [10], the system named is Streptococcus pneumoniae. Nature of the test: In vivo antibacterial activity in mice infected with Streptococcus pneumoniae ATCC 6303.
The test system of test [11] is Staphylococcus aureus. Nature of the test: In vivo antibacterial activity in mice infected with Staphylococcus aureus NCTC-10649M.
For test [12], the system named is Mus musculus. In words: Effective dose when administered orally in mice infected with Streptococcus pneumoniae ATCC 6303. The conditions noted are these: po. In short, it runs like this: as §2
Test [13] deals with Mus musculus. In words: Effective dose when administered subcutaneously in mice infected with Staphylococcus aureus NCTC-10649M. To be noted: sc. In short, it runs like this:
as §2

In test [14] the test system is Mus musculus. In words: Effective dose when administered subcutaneously in mice infected with Streptococcus pneumoniae ATCC 6303. The conditions noted are these: sc. In outline: as §2

With `CC[C@H]1OC(=O)/C(C)=C/[C@H](C)[C@@H](O[C@@H]2O[C@H](C)C[C@H](N(C)C)[C@H]2O)[C@@](C)(OC)C[C@@H](C)C(=O)[C@H](C)[C@H]2N(CCc3ccc(C)cc3)C(=O)O[C@]12C`, the MIC with Streptococcus pneumoniae [1] came out at 0.25 µg/mL (≈ 0.35 µM); with Streptococcus pyogenes [2], 12.5 µg/mL (≈ 17.5 µM); against Haemophilus influenzae, 16 µg/mL (≈ 22.4 µM); against Staphylococcus aureus [3] (Staphylococcus aureus), 0.39 µg/mL (≈ 0.545 µM); in the test on Staphylococcus aureus [4] it was 0.39 µg/mL (≈ 0.545 µM); in the test with Streptococcus pyogenes [5] (Streptococcus pyogenes), 0.39 µg/mL (≈ 0.545 µM). For the same molecule, the MIC in the test on Streptococcus pneumoniae [6] amounted to 0.015 µg/mL (≈ 0.021 µM); with Streptococcus pneumoniae [7], 16 µg/mL (≈ 22.4 µM); in [8], 25 µg/mL (≈ 35 µM).

For orientation: ED50 means the dose that gives a 50% effect, or the effect in half of the subjects. A high value points to a need for a large dose. Turning to `CC[C@H]1OC(=O)/C(C)=C/[C@H](C)[C@@H](O[C@@H]2O[C@H](C)C[C@H](N(C)C)[C@H]2O)[C@@](C)(OC)C[C@@H](C)C(=O)[C@H](C)[C@H]2N(CCc3ccc(F)cc3)C(=O)O[C@]12C`, the MIC in the test with Streptococcus pneumoniae [1] was found to be 1 µg/mL (≈ 1.39 µM); against Streptococcus pyogenes [2], 25 µg/mL (≈ 34.8 µM); with Haemophilus influenzae, 16 µg/mL (≈ 22.3 µM); in the test on Staphylococcus aureus [3] (Staphylococcus aureus), 0.39 µg/mL (≈ 0.542 µM); in the test on Staphylococcus aureus [4], 0.39 µg/mL (≈ 0.542 µM); in the test on Streptococcus pyogenes [5] (Streptococcus pyogenes), 0.39 µg/mL (≈ 0.542 µM). Further, the MIC with Streptococcus pneumoniae [10] was found to be 0.125 µg/mL (≈ 0.174 µM); in the test with Staphylococcus aureus [11], 0.39 µg/mL (≈ 0.542 µM); against Streptococcus pneumoniae [6], 0.125 µg/mL (≈ 0.174 µM); against Streptococcus pneumoniae [7] it was 32 µg/mL (≈ 44.5 µM); in test [8], 50 µg/mL (≈ 69.6 µM). For the same molecule, the ED50 in the test on Mus musculus [9] was > 100 mg/kg/day; with Mus musculus [12], > 40 mg/kg/day.

In the case of `CC[C@H]1OC(=O)/C(C)=C/[C@H](C)[C@@H](O[C@@H]2O[C@H](C)C[C@H](N(C)C)[C@H]2O)[C@@](C)(OC)C[C@@H](C)C(=O)[C@H](C)[C@H]2NC(=O)O[C@@]21C` (stereo in doubt; 6), the MIC worked out at 0.5 µg/mL (≈ 0.838 µM) in the test on Streptococcus pneumoniae [1]; 1.56 µg/mL (≈ 2.61 µM) in the test with Staphylococcus aureus [3]; 0.78 µg/mL (≈ 1.31 µM) against Staphylococcus aureus [4]; 0.2 µg/mL (≈ 0.335 µM) against Streptococcus pyogenes [5]; 0.25 µg/mL (≈ 0.419 µM) against Streptococcus pneumoniae [10]; 1.56 µg/mL (≈ 2.61 µM) against Staphylococcus aureus [11]. Also, the MIC against Streptococcus pneumoniae [6] worked out at 0.25 µg/mL (≈ 0.419 µM). The ED50 in the test on Mus musculus [9] is 35.8 mg/kg/day; with Mus musculus [12], > 40 mg/kg/day.

Take `CC[C@H]1OC(=O)/C(C)=C/[C@H](C)[C@@H](O[C@@H]2O[C@H](C)C[C@H](N(C)C)[C@H]2O)[C@@](C)(OC)C[C@@H](C)C(=O)[C@H](C)[C@H]2N(CCc3ccc(Cl)c(Cl)c3)C(=O)O[C@]12C`: the MIC against Streptococcus pneumoniae [1] was 2 µg/mL (≈ 2.6 µM); against Streptococcus pyogenes [2], 6.2 µg/mL (≈ 8.05 µM); against Haemophilus influenzae, 32 µg/mL (≈ 41.6 µM); in the test with Staphylococcus aureus [3] (Staphylococcus aureus) it was 0.39 µg/mL (≈ 0.507 µM); against Staphylococcus aureus [4], 0.39 µg/mL (≈ 0.507 µM); in the test on Streptococcus pyogenes [5] (Streptococcus pyogenes) it was 0.2 µg/mL (≈ 0.26 µM). The MIC against Streptococcus pneumoniae [10] was found to be 0.12 µg/mL (≈ 0.156 µM); in the test with Staphylococcus aureus [11], 0.39 µg/mL (≈ 0.507 µM); with Streptococcus pneumoniae [6], 0.12 µg/mL (≈ 0.156 µM); against Streptococcus pneumoniae [7], 8 µg/mL (≈ 10.4 µM); in test [8] it was 12.5 µg/mL (≈ 16.2 µM). Further, the ED50 with Mus musculus [9] was > 100 mg/kg/day; in the test on Mus musculus [12] it was > 40 mg/kg/day; with Mus musculus [13], > 40 mg/kg/day; in the test on Mus musculus [14], > 16 mg/kg/day.

For `CC[C@H]1OC(=O)/C(C)=C/[C@H](C)[C@@H](O[C@@H]2O[C@H](C)C[C@H](N(C)C)[C@H]2O)[C@@](C)(OC)C[C@@H](C)C(=O)[C@H](C)[C@H]2N(CC/C=C\c3ccc(Cl)cc3)C(=O)O[C@]12C`, the MIC with Streptococcus pneumoniae [1] was 1 µg/mL (≈ 1.31 µM); in the test on Streptococcus pyogenes [2] it was 3.1 µg/mL (≈ 4.07 µM); in the test on Haemophilus influenzae, 32 µg/mL (≈ 42 µM); with Staphylococcus aureus [3] (Staphylococcus aureus), 0.39 µg/mL (≈ 0.512 µM); in the test with Streptococcus pyogenes [5] (Streptococcus pyogenes) it was 0.2 µg/mL (≈ 0.263 µM); with Streptococcus pneumoniae [6] it was 0.12 µg/mL (≈ 0.158 µM). The MIC in the test with Streptococcus pneumoniae [7] amounted to 8 µg/mL (≈ 10.5 µM); in test [8], 12.5 µg/mL (≈ 16.4 µM).

As for `CC[C@H]1OC(=O)/C(C)=C/[C@H](C)[C@@H](O[C@@H]2O[C@H](C)C[C@H](N(C)C)[C@H]2O)[C@@](C)(OC)C[C@@H](C)C(=O)[C@H](C)[C@H]2N(CCc3cccc(C(F)(F)F)c3)C(=O)O[C@]12C`, the MIC came to 1 µg/mL (≈ 1.3 µM) against Streptococcus pneumoniae [1]; 6.2 µg/mL (≈ 8.06 µM) in the test on Streptococcus pyogenes [2]; 32 µg/mL (≈ 41.6 µM) against Haemophilus influenzae; 0.39 µg/mL (≈ 0.507 µM) with Staphylococcus aureus [3] (Staphylococcus aureus); 0.78 µg/mL (≈ 1.01 µM) against Staphylococcus aureus [4]; 0.78 µg/mL (≈ 1.01 µM) in the test with Streptococcus pyogenes [5] (Streptococcus pyogenes). The MIC in the test with Streptococcus pneumoniae [6] is 0.125 µg/mL (≈ 0.163 µM); with Streptococcus pneumoniae [7], 16 µg/mL (≈ 20.8 µM); in test [8] it was 25 µg/mL (≈ 32.5 µM).

In the case of `CC[C@H]1OC(=O)/C(C)=C/[C@H](C)[C@@H](O[C@@H]2O[C@H](C)C[C@H](N(C)C)[C@H]2O)[C@@](C)(OC)C[C@@H](C)C(=O)[C@H](C)[C@H]2N(CCCOc3ccc4ccccc4c3)C(=O)O[C@]12C`, the MIC with Streptococcus pneumoniae [1] came out at 2 µg/mL (≈ 2.56 µM); with Streptococcus pyogenes [2], 3.1 µg/mL (≈ 3.97 µM); against Haemophilus influenzae it was 64 µg/mL (≈ 81.9 µM); against Staphylococcus aureus [3] (Staphylococcus aureus) it was 0.2 µg/mL (≈ 0.256 µM); in the test on Staphylococcus aureus [4], 0.39 µg/mL (≈ 0.499 µM); against Streptococcus pyogenes [5] (Streptococcus pyogenes), 0.39 µg/mL (≈ 0.499 µM). Further, the values for the MIC (against Streptococcus pneumoniae [6]; against Streptococcus pneumoniae [7]; in test [8]) were 0.03 µg/mL (≈ 0.0384 µM), 8 µg/mL (≈ 10.2 µM) and 25 µg/mL (≈ 32 µM), respectively.
